MC4R ag barr: MC4R agonists recruiting beta-arrestin, primary screen, cell-based, luminescence, agonist arm of biased-ligand search | Melanocortin receptor 4 (Homo sapiens), P32245 | hit rate 0.98% among 360,000 | U2OS MC4R beta-arrestin complementation; percent of melanotan II response, DMSO zero | activation, % at 8.9 µM;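 active means activation above a per-plate cutoff, the mean activation of sample wells on that plate plus 3 SD, cut at about 8% in these data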
Target sequence (P32245 whole entry, looked up): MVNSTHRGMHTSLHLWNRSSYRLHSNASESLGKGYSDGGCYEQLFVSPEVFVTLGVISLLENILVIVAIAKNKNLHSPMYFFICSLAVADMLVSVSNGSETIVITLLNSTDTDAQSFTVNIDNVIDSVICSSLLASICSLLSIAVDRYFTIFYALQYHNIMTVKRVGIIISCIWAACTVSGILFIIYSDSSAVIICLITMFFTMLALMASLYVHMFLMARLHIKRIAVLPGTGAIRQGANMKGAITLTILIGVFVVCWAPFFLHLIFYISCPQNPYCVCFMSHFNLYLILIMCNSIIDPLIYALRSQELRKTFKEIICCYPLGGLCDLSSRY
GalR3 antag: GalR3 antagonists in HEK293 cells, primary screen, cell-based, fluorescence readout; Galanin receptor type 3 (Homo sapiens), O60755; HEK293 GalR3-CNG cAMP membrane potential fluorescence; galR3 body fused to GalR1 C-terminus; inhibition, % at 3 µM; hit rate 0.44% among 360,000; AID 651719, 2012;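 active means inhibition above the screen-wide average plus 3 SD, cut at about 13% in these data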;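 further: forskolin and galanin both at EC90 stimulate the cells; cAMP rise reported by CNG channel membrane potential dye signal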
Target sequence (O60755 1-299 limits assumed): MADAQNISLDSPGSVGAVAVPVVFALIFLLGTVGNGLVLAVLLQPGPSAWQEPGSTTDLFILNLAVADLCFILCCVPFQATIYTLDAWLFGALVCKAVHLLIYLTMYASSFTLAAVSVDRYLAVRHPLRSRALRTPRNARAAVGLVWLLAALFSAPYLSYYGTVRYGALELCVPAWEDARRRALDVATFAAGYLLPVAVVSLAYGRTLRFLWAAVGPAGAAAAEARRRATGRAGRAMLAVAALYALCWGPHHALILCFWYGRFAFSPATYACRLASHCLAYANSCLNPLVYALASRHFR
Calb FLC: C. albicans growth inhibition with fluconazole, primary screen, CaCi-2 strain, Alamar Blue fluorescence; C. albicans CaCi-2 + fluconazole, 48 h; growth inhibition, % (no concentration beside the values); hit rate 0.57% among 300,000;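 active means growth inhibition above about 58% in most replicates, limit read from the data, passing the limit was not always enough; inconclusive means exactly half the replicates above a set limit; inactive means most replicates below a set limit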;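 further: all wells also contain fluconazole at 8 µg/ml as a sub-toxic cotreatment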
Efflux pump inh: inhibitors of Candida efflux pumps in yeast, primary screen, S. cerevisiae, Nile Red, multiplex; S. cerevisiae Candida pump triplex; hit rate 0.44% among 330,000; AID 485275, 2010; inhibition, % at 10 µM;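 active means plate passing quality check with inhibition over a set limit, or well fluorescence over plate mean plus 4 SD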;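 further: Nile Red retained in pooled yeast measured as flow cytometry median fluorescence; higher means more Nile Red kept so more efflux inhibition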
MC4R antag cAMP: MC4R antagonists of cAMP signaling, primary screen, cell-based, TR-FRET, antagonist arm of biased-ligand search. Melanocortin receptor 4 (Homo sapiens), P32245. MC4R-expressing cells, MTII-stimulated cAMP, LANCE TR-FRET. inhibition, % at 6.5 µM. hit rate 0.48% among 360,000. AID 540295, 2011;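 active means inhibition above its plate's cutoff, the mean of tested wells on that plate plus 3 SD, cut at about 29% in these data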
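Assay system: U2OS-MC4R stable cell line; Also added: Melanotan II; Technique: Eu-cAMP/anti-cAMP TR-FRET, emission 671 nm; Times: 30-min compound, 1-h challenge, 1-h detection, room temperature.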
TAG inh: inhibitors of triacylglycerol accumulation, primary screen, cell-based, uHTS, fluorescence, H9c2; H9c2 cells, Nile Red lipid (TAG) fluorescence; cells loaded with 200 µM oleic acid; inhibition, % at 12.5 µM; hit rate 0.66% among 230,000;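 active means pattern-corrected inhibition of lipid staining of at least 50% with the nuclear-stain viability signal not falling by more than 50%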
GalR3 antag conf: GalR3 antagonist hit confirmation, cell-based, fluorescence, triplicate. shares compounds with GalR3 antag. HEK293 GalR3 CNG cAMP biosensor, membrane potential fluorescence; galR3 fused to GalR1 carboxy tail; challenged with forskolin and galanin at EC90. inhibition, % at 3 µM. hit rate 59% among 1,600;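 active means inhibition above the primary screen's cutoff, the mean inhibition of all screened compounds plus 3 SD, cut at about 13% in these data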
HEK-CNG parental: nonspecific cAMP agonists in parental HEK-CNG cells, counter-screen for GalR3 antagonist project, cell-based, fluorescence, high throughput; shares compounds with GalR3 antag; HEK293-CNG parental cells, cAMP membrane potential fluorescence; normalised: DMSO wells 0%, forskolin wells 100%; activation, % at 3 µM; hit rate 10% among 1,600; in the data active means activation above about 1.3%
Numbers stand for hits; n = inactive; u = inconclusive; x = no result shown; ! = a repeat was not active. A selection: hits, their analogues and other compounds. The true share with any hit is near 2.9%.

SMILES | MC4R ag barr | GalR3 antag | Calb FLC | Efflux pump inh | MC4R antag cAMP | TAG inh | GalR3 antag conf | HEK-CNG parental
CC(C)C[C@@H](CN)NC(=O)c1nc[nH]c1C(=O)N[C@@H](CC(C)C)C(=O)CNC[C@H](C)NC(=O)c1nc[nH]c1C(=O)N[C@@H](CC(=O)O)C(=O)O | n | n | x | x | n | n | x | x
CCCCC[C@H](O)/C=C/C1C(=O)C=C[C@H]1C/C=C\CCCC(=O)OC (stereo not given in full) | n | 64.3 | x | x | n | n | 80.0 | n
Cc1ccc(NC(=S)N(CCN(C)C)Cc2cccs2)c(C)c1 | n | n | n | n | n | n | x | x
Cc1ccc(N(CC(=O)NCc2ccco2)C(=O)CCC(=O)Nc2nccs2)cc1 | n | 14.3 | n | n | n | n | n | n
Cc1cc(C(=O)Nc2sc3c(c2C#N)CCC3)no1 | n | n | u | n | n | x | x | x
C=CCN1C(=O)C(=Cc2ccc3c(c2)CCC3)SC1=S | n | n | x | x | n | n | x | x
CCOc1ccccc1NC(=O)COC(=O)C(CC(C)C)N1C(=O)C2CC=CCC2C1=O (stereo not given) | n | n | n | n | n | x | x | x
COc1ccc(NC(=O)COC(=O)C2CCN(S(=O)(=O)c3cccs3)CC2)cc1OC | n | n | x | n | n | n | x | x
COC(=O)COc1ccc(S(=O)(=O)NCc2ccncc2)cc1 | n | 96 | n | n | n | x | 113 | n
CCOc1cc(S(=O)(=O)Nc2ccccc2CC)ccc1Cl | n | n | n | n | n | x | x | x
CSc1ccc(C#N)cc1NC(=O)c1ccccc1C | n | 15.3 | n | n | n | n | 13.0 | n
COc1cc(/C=N\n2nnnc2N)ccc1OCc1ccc(F)cc1 | n | 21 | n | n | n | n | 25 | n
CC1CC(C)(C)CC2(C1)NC(=O)N(CC(=O)Nc1cc(C(F)(F)F)ccc1N1CCCCC1)C2=O (stereo not given) | n | n | x | x | n | n | x | x
NC(=O)c1c(NC(=O)Cn2cc([N+](=O)[O-])cn2)sc2c1CCCC2 | n | n | n | n | n | n | x | x
Cc1ccccc1N(CC(=O)N1CCN(Cc2ccccc2)CC1)S(C)(=O)=O | n | n | x | x | n | n | x | x
CC1CCc2c(sc(NC(=O)CSc3nnc(-c4ccccc4)o3)c2C#N)C1 (stereo not given) | n | n | n | n | n | x | x | x
COC(=O)[C@]12C[C@H](CC(=O)NCc3ccc(OC)c(OC)c3)C(=O)N(Cc3ccc4c(c3)OCO4)C1=C[C@H](COCc1ccccc1)O[C@@H]2C | x | n | x | x | x | x | x | x
COC(=O)[C@H](Cc1ccccc1)NS(=O)(=O)c1ccc(F)cc1Br | n | n | x | x | n | n | x | x
COc1ccccc1NS(=O)(=O)c1cc(C(=O)NC2CCN(Cc3ccccc3)CC2)ccc1C | x | 90.0 | x | x | x | x | 103.3 | n
O=C(CCC1CCCN(c2ncccn2)C1)NCc1ccc(F)c(F)c1 (stereo not given) | n | 38.4 | n | n | n | x | n | n
Cc1cc2c(NCCc3ccccc3)ncnc2s1 | n | 97 | n | n | n | x | 98 | n
COc1cc(S(=O)(=O)NCc2ccncc2)ccc1Br | n | 63 | n | n | n | n | 90 | n
CCN(CC)S(=O)(=O)c1cccc(NC(=O)COC(=O)c2cc(C)oc2C)c1 | n | n | n | n | n | n | x | x
O=[N+]([O-])c1c(Cl)cc(Cl)cc1Cl | x | n | x | x | x | x | x | x
CC(=O)NCCc1nc2ccccc2n1Cc1ccc(C)cc1 | n | x | n | n | n | n | n | n
SMILES | MC4R ag barr | GalR3 antag | Calb FLC | Efflux pump inh | MC4R antag cAMP | TAG inh | GalR3 antag conf | HEK-CNG parental
Cc1oc(-c2ccc(Cl)cc2)nc1CN1CCCC(C(=O)N2CCN(C(=O)c3ccco3)CC2)C1 (stereo not given) | n | 84 | n | n | n | n | 101 | n
COCC1CCCCN1C(=O)c1cc(COc2ccc3ncccc3c2)on1 (stereo not given) | n | 25 | n | n | n | x | 93 | n
COc1ccc(-c2ccc3c(c2)S(=O)(=O)c2cccc(C(=O)NC4CC4)c2C3=O)cc1OC | n | n | x | n | n | n | x | x
CCc1nnc(NC(=O)c2ccc(Cl)c(S(=O)(=O)N3CCc4ccccc43)c2)s1 | n | n | n | n | n | n | x | x
COc1cc(/C=N/N=C(N)N)ccc1OCc1ccc(Cl)cc1 | n | 92 | n | n | n | x | 45 | 1.8
Cc1csc(SCC(=O)Nc2sc3c(c2C#N)CCC3)n1 | n | n | n | n | n | n | x | x
CCn1c(=S)sc2c(=O)n(-c3ccccc3)c(SC)nc21 | n | n | u | n | n | x | x | x
COc1ccc(/C=N/NC(=O)c2c(C)n(C)c3ccc(OC)cc23)c(OC)c1 | n | 14 | n | n | n | x | n | n
CCCCCCCCNS(=O)(=O)CCNCc1ccccc1 | n | n | x | x | n | n | x | x
O=C(/C=C/c1cn(-c2ccccc2)nc1-c1cccnc1)NCCN1CCOCC1 | n | 18 | n | n | n | n | 14 | n
N/C(=N\NS(=O)(=O)c1ccc(Cl)cc1)c1ccccn1 | n | 13.8 | n | n | n | n | n | n
CCCCN1C(=O)C(CC(=O)NC(c2ccccc2)c2ccccc2)CC(C(=O)N(C(C)C)C(C)C)=C1C (stereo not given) | n | n | x | x | n | n | x | x
CC1CN(c2ccc(C(=O)c3ccccc3C(=O)O)cc2[N+](=O)[O-])CC(C)O1 (stereo not given) | n | 18 | n | n | n | n | n | n
CCOC(=O)Cc1ccc(NC(=O)c2cccc([N+](=O)[O-])c2)cc1 | n | n | n | n | n | n | x | x
CC(C)CSc1nnc(N)s1 | n | 14 | n | n | n | n | n | n
COc1ccc(NC(=O)c2ccc(CNc3c(NC4CCCCC4)c(=O)c3=O)cc2)c(OC)c1 | n | 14! | n | n | n | n | n | n
COc1cc2nc(Nc3ccc(C)c(C)c3)nc(N)c2cc1OC | n | n | n | n | n | x | x | x
